Values after ≈ are worked out from the molar mass of the structure shown. Active and inactive are the calls of the source. The calls are words filed in the database; no cut-off is given here.
Assays:
Assay type in all cases: functional
Candida albicans [1] = assay: Antifungal activity against Candida albicans SC5314 after 48 hrs by broth microdilution method; settings: SC5314, 48 h
Procedure, shortened: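 C. albicans SC5314 grown overnight, then set at (2−5) × 10^3 cells/mL in RPMI 1640. Compounds added at final 2 to 128 μg/mL, 35 °C for 48 h, following CLSI M27A3. OD600 read on a plate reader. MIC taken as the concentration giving 80% growth reduction.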

Candida albicans [2] = assay: Fungicidal activity against Candida albicans SC5314 at 16 ug/ml up to 12 hrs by YPD-based colony counting method
Procedure, shortened: (§1)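 Overnight SC5314 cells washed and resuspended at 1 × 10^6 cells/mL in MOPS-buffered RPMI 1640. Compound added at final 8, 16 and 32 μg/mL, shaken at 30 °C. Aliquots taken at 0, 0.5, 1, 2, 3, 4, 5, 6, 7, 8 and 12 h, washed, diluted and plated on YPD agar for viable colony counts. Means ± SD.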

Candida albicans [3] = assay: Fungicidal activity against Candida albicans SC5314 at 32 ug/ml up to 2 hrs by YPD-based colony counting method; procedure, shortened: as §1
Candida albicans [4] = assay: Induction of disruption of plasma membrane integrity in Candida albicans assessed as decrease in fluorescence intensity after 3 hrs by DPH-staining based spectrofluorophotometric analysis
Procedure, shortened: (§2)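 Cells at 1 × 10^6/mL in YPD treated 3 h (0, 4, 8, 16, 32 μg/mL; amphotericin B 8 μg/mL as positive control). Fixed in 0.37% formaldehyde 30 min, washed in PBS, freeze-thawed in liquid nitrogen. Stained with 1 μM DPH 45 min at 30 °C, washed. Fluorescence read at ex 350/em 450 nm and expressed as relative fluorescence. Means ± SD.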

Candida albicans [5] = assay: Induction of disruption of plasma membrane integrity in Candida albicans assessed as increase in fluorescence intensity after 3 hrs by propidium iodide-staining based FACS analysis
Procedure, shortened: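 Log-phase C. albicans harvested and suspended in RPMI 1640, then treated 3 h at 30 °C (amphotericin B 8 μg/mL as positive control). Stained with 5 μM propidium iodide for 30 min at room temperature. Cell fluorescence measured by flow cytometry.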

Candida albicans [6] = assay: Induction of disruption of plasma membrane integrity in Candida albicans assessed as decrease in fluorescence intensity at 8 ug/ml after 3 hrs by DPH-staining based spectrofluorophotometric analysis; procedure, shortened: as §2

| SMILES | MIC80 (Candida albicans [1]) | other results |
| --- | --- | --- |
| COC1=C(c2ccccc2O)C(=O)C=C(c2ccccc2)C1=O | 8 µg/mL (≈ 26.1 µM) | Activity (Candida albicans [2]): 99.8%; Activity (Candida albicans [3]): Active; Activity (Candida albicans [4]): Dose-dependent effect; Activity (Candida albicans [5]): Dose-dependent effect |
| COC1=C(c2ccccc2)C(=O)C=C(c2ccccc2)C1=O [BETULINAN C] | > 128 µg/mL | – |
| COC1=C(c2ccccc2)C(=O)c2oc3ccccc3c2C1=O | > 128 µg/mL | – |
| Oc1cc(-c2ccccc2)c(O)c2c1-c1ccccc1CO2 | > 128 µg/mL | – |
| COC1=C(c2ccccc2)C(=O)C2=C(C1=O)c1ccccc1CO2 [BETULINAN B] | > 128 µg/mL | – |
| O=C1C=C(c2ccccc2)C(=O)C2=C1c1ccccc1CO2 | > 128 µg/mL | – |
| C[C@@H]1[C@H](O)[C@@H](C)/C=C/C=C/C=C/C=C/C=C/C=C/C=C/[C@H](O[C@@H]2O[C@H](C)[C@@H](O)[C@H](N)[C@@H]2O)C[C@@H]2O[C@](O)(C[C@@H](O)C[C@@H](O)[C@H](O)CC[C@@H](O)C[C@@H](O)CC(=O)O[C@H]1C)C[C@H](O)[C@H]2C(=O)O | – | Activity (Candida albicans [6]): Active |

Now from value to molecule, other results behind:

| MIC80 (Candida albicans [1]) | SMILES | other results |
| --- | --- | --- |
| 16 µg/mL (≈ 51.9 µM) | COc1c(O)c(-c2ccccc2)cc(O)c1-c1ccc(O)cc1 | – |
| 64 µg/mL (≈ 197 µM) | COc1c(O)c(-c2ccccc2)cc(O)c1-c1cc(O)ccc1O | – |
| > 128 µg/mL | COC1(OC)C2C(=O)C=C(c3ccccc3)C1(O)Oc1ccc(O)cc12 (stereo not drawn) | – |
| 64 µg/mL (≈ 199 µM) | COC1=C(c2cc(O)ccc2O)C(=O)C=C(c2ccccc2)C1=O | – |
| 8 µg/mL (≈ 26.1 µM) | COC1=C(c2ccc(O)cc2)C(=O)C=C(c2ccccc2)C1=O | – |
| > 128 µg/mL | COc1c(O)c(-c2ccccc2)cc(O)c1-c1ccccc1 | – |
| > 128 µg/mL | COC12Oc3ccc(O)cc3C1(O)C(=O)C=C(c1ccccc1)C2=O (stereo not drawn) | – |

Reference: ChEMBL document CHEMBL3871273, “p-Terphenyl Derivatives from the Endolichenic Fungus Floricola striata” (2016)
